# From PubChem
# A selection: hits, their analogues and other compounds. The true share with any hit is near 6.7%.
# Beta apoptosis = blocks beta cell apoptosis. INS-1E cytokine-induced death, ATP luminescence, 48 h; percent of positive-control rescue, neutral wells zero. protection from apoptosis, % (no concentration beside the values). 300,000 compounds, 0.8% hits. AID 435005;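 active means Every replicate reaches about 75%, or at least half do and their mean reaches it too, limit read from the data; inconclusive means At least half of replicates reach the limit but their mean does not; inactive means Under half of replicates reach the limit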;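 further: 0% = cytokine-treated negative control wells and 100% = positive control rescue; higher means more ATP so stronger rescue from cytokine killing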
# T cruzi repl = blocks replication of Trypanosoma cruzi. T. cruzi beta-gal in NIH3T3, luminescence, 90 h. inhibition, % (test concentration not listed). 300,000 compounds, 1.4% hits;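 active means mean inhibition across valid replicates above about 55%, limit read from the data; inconclusive means mean below that limit but half or more replicates reach it; inactive means mean below it, under half of replicates reach it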;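 further: signal also drops with host cell toxicity which is not excluded here; 0% = plate median of DMSO wells and 100% = zero luminescence signal; higher percent means less beta-gal luminescence so fewer parasites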
#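 System: mouse NIH/3T3 fibroblasts infected with β-gal-expressing T. cruzi Tulahuen C4 / Input: NIH/3T3 cells, 5,000 per well / Buffer or medium: Low-serum DMEM with 2% FBS / Probe or stimulus: 5000 reporter trypomastigotes per well / Schedule: ≥90 h infection period, 3 h prior cell attachment / Measured by: GalScreen luminescence, 60 min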
# CHOP inh = CHOP inhibition in unfolded protein response. CHO-K1 CHOP-promoter luciferase, tunicamycin-induced, 15-18 h. inhibition, % at 10 µM. 220,000 compounds, 3.8% hits. AID 2732;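 active means compounds that reduced the stress-induced luciferase reporter signal by more than about 70% of percent inhibition, limit read from the data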;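 further: 0% = tunicamycin plus vehicle and 100% = wells without tunicamycin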
# GRIN3A LBD mod = modulators (binders) of human NR3A ligand-binding domain; NR3A LBD differential scanning fluorimetry, Tm shift; 0% = protein alone, 100% = glycine-bound protein; Tm shift relative to glycine control, % at 25 µM; 340,000 compounds, 2.5% hits;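 active means melting temperature shift of at least 10% of the positive control shift, at one fixed dose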
# PREPL inhibitor = human PREPL enzyme inhibition; Q4J6C6; recombinant PREPL, fluorescence polarization activity-based probe; inhibition, % at 5.96 µM; 320,000 compounds, 0.68% hits; in the data active means inhibition above about 43%;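 further: 0% = enzyme with DMSO and 100% = wells lacking enzyme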
# Target sequence (Q4J6C6 whole entry, looked up): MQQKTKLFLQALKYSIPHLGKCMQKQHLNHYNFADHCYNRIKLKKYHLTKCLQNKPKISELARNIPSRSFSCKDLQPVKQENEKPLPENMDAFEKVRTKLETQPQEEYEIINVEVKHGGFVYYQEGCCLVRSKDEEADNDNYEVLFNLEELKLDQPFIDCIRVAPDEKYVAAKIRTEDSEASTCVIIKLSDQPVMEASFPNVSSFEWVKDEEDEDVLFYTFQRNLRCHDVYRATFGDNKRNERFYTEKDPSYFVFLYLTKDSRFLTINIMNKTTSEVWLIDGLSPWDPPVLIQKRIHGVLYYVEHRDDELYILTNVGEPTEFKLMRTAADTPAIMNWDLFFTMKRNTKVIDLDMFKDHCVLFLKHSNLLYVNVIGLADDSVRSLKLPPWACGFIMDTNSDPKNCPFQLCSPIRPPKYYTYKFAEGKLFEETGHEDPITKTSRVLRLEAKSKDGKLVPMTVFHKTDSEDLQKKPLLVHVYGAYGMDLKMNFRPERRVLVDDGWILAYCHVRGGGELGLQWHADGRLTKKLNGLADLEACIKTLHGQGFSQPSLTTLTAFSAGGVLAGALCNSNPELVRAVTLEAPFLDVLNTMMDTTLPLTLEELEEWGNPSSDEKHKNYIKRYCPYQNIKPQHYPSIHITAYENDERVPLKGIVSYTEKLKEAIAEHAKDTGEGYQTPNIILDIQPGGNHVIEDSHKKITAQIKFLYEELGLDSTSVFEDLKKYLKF
# CSC inhib = cancer stem cell inhibition; inhibition, % at 7.5 µM; 300,000 compounds, 1.1% hits; cancer stem cell-like cells viability, luminescence; AID 2717; in the data active means inhibition above about 75%; inconclusive means no clear call, values can overlap the other calls; tested in HMLE shEcad cells
# CHOP confirm = confirmation of CHOP induction inhibitors; shares compounds with CHOP inh; CHO-CHOP promoter luciferase reporter, tunicamycin-induced, luminescence; inhibition, % at 10 µM; 2,100 compounds, 45% hits; AID 504437;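 active means mean of three repeat readings of reporter signal inhibition above a set limit, cut at about 70% in these data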;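 further: 0% = tunicamycin plus vehicle and 100% = wells lacking tunicamycin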
# * = called active by the depositor; ? = inconclusive; . = no result given.
SMILES,Beta apoptosis,T cruzi repl,CHOP inh,GRIN3A LBD mod,PREPL inhibitor,CSC inhib,CHOP confirm
Cc1ccc(N=Cc2sc(O)c3ccccc23)c(C)c1,-1.5,-31.6,-1.5,0.8,1.2,4.5,.
CCN1CCn2c3c(c4cccc(C)c42)CCCC31 (centres undefined),-3.6,-3.1,.,-0.7,26.2,18.2,.
O=C(CSc1ncccn1)NN=C1CCCCCC1,.,-8.6,18.3,-0.7,12.2,-6.9,.
N/C(=N\c1nc(CSc2nc3ccccc3s2)cc(=O)[nH]1)Nc1ccc(F)cc1,7.5,10.3,99.5*,0.5,-11.1,6.2,18.4
Cc1ccc(S(=O)(=O)/N=C(\Sc2ccccc2)c2ccccc2)cc1,-8.3,3.3,106.7*,0.4,1.0,-0.5,46.2
Cc1cccc(C)c1OC(=O)CN1C(=O)c2ccccc2C1=O,.,-11.6,.,0.4,-7.6,-20.9,.
CCCCN1C(=O)N(CCc2ccc(F)cc2)S(=O)(=O)c2cc(C(F)(F)F)ccc21,.,.,.,-0.5,.,.,.
CC(O)[C@@]1(O)CC[C@H]2[C@@H]3CC[C@H]4C[C@@H](O)CC[C@]4(C)C3=CC[C@@]21C (some centres undefined),-4.1,-8.8,.,8.4,-5.1,-8.2,.
Cc1ccc(C(C)C)c(OCC(=O)N/N=C/C2CCCCC2)c1,-1.6,-9.9,100.8*,-1.7,23.8,4.7,70.5*
CCN(CC)c1ccc2cc(-c3nc4ccccc4[nH]3)c(=O)oc2c1,?,3.7,100.4*,-403.3,22.0,56.8,40.6
Cc1cc(C)n(-c2ccc(Cl)c(C(=O)Nc3ccc(-c4nnc5n4CCCCC5)cc3)n2)n1,5.3,49.6,24.2,-0.6,-3.5,7.5,.
CCCCCOc1ccc(/C=c2\sc3nc(=O)c(-c4ccccc4)nn3c2=O)cc1OC,-2.3,12.3,43.4,-12.9,3.2,29.4,.
O=C(/C=C/Nc1ccccc1)c1ccccc1,-11.2,-7.1,36.6,.,10.8,.,.
CC1CCCC(NCC(O)COC(c2ccc(F)cc2)c2ccc(F)cc2)C1C (centres undefined),44.5,20.8,103.0*,0.8,-39.3,79.8*,110.9*
COc1ccc(N=c2ssnc2Cl)cc1,-8.2,4.2,108.8*,21.6*,16.9,17.1,2.1
COc1ccc(-c2cc(C(F)(F)F)nc(S(=O)(=O)CCCC(=O)Nc3cc(C)on3)n2)cc1OC,.,47.9,105.8*,0.0,.,.,-140.3
O=C(OCn1ncc(Cl)c(Cl)c1=O)c1ccc(C(F)(F)F)cc1,.,63.5*,104.2*,0.8,.,.,116.4*
O=S(=O)(Nc1c(S(=O)(=O)c2ccccc2)c2nc3ccccc3nc2n1C1CCCCC1)c1ccccc1,1.6,0.3,105.7*,-1.6,-9.2,106.4*,23.2
Cc1ccc(O)c(C(CC(=O)NCc2cccnc2)c2ccccc2)c1 (centres undefined),0.2,-19.8,1.2,-0.6,-1.0,-7.7,.
COc1ccc(CC(=O)Nc2ccc(F)c(F)c2F)cc1S(=O)(=O)N1CCOCC1,-2.9,.,.,1.7,11.8,.,.
CCc1ccc(S(=O)(=O)c2nnn3c2nc(NCCNC(C)=O)c2ccccc23)cc1,-2.2,-2.4,-13.9,-5.7,2.9,3.0,.
CCC(=O)NC(c1ccco1)c1cc(Cl)c2ccccc2c1O (centres undefined),-5.0,.,.,-13.7,5.7,1.8,.
O=[N+]([O-])c1ccc(COc2ccc(-c3[nH]ncc3-c3ccccc3)c(O)c2)cc1,24.7,6.2,99.4*,24.9*,13.5,118.4*,102.2*
COc1ccc(NC(=O)Nc2nnc(-c3ccccc3SCc3ccccc3)s2)cc1,9.3,16.8,97.6*,21.8*,-2.4,17.1,26.6
CN(C(=O)c1cc2ccccc2o1)c1c(N)n(Cc2ccccc2)c(=O)[nH]c1=O,-4.0,.,.,-2.9,17.8,-2.0,.
CN1CCc2c(sc(NC(=O)c3cc4cc([N+](=O)[O-])ccc4s3)c2C(N)=O)C1,.,68.7*,101.3*,.,.,.,132.3*
Cc1nn2c(N)c(C#N)cnc2c1-c1ccc(Cl)cc1,-3.4,-15.0,97.8*,2.2,3.0,7.1,-26.0
